Measurements: PMC2606940 (The Journal of General Physiology, 2009)
Residue numbers refer to the chain shown, from its start. Read-outs that look alike come from different tables or passages of the source.

Tests used:
CLC-0 E166G mutant = molecular target: T1, CLC-0 E166G mutant (Torpedo marmorata, UniProt P21564, C212S/E166G); type: cell-based; details: read-out: Apparent affinity (K1/2)
T1 sequence (P21564 1-805 E166G/C212S): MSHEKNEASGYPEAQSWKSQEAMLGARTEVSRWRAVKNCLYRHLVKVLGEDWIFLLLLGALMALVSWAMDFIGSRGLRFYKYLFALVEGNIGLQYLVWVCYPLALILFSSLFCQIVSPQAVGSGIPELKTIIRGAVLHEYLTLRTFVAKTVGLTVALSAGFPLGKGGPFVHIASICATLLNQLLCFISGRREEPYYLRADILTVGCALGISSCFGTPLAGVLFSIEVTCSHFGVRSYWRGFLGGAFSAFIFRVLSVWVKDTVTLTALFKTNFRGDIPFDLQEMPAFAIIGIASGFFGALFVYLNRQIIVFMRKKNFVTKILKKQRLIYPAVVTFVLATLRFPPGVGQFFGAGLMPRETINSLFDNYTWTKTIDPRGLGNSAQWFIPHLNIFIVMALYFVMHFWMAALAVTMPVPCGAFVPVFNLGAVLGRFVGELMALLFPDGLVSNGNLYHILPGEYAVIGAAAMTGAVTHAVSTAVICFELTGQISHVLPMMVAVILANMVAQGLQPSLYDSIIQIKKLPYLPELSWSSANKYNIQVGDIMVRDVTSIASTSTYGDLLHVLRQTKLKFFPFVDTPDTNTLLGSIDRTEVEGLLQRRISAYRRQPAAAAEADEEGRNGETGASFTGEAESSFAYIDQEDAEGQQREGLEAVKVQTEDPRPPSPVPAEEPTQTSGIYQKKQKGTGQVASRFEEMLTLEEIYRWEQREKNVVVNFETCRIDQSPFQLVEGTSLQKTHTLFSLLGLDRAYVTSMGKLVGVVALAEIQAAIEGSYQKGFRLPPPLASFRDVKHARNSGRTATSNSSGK
Summary of the method: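 CLC-0 mutants in the C212S background were transfected into HEK293 cells with lipofectamine and recorded 1–3 d later as excised inside-out patches. Both sides held 130 mM NaCl, 5 mM MgCl2, 10 mM HEPES and 1 mM EGTA, pH 7.4. CPA was perfused continuously onto the cytoplasmic face. Steady-state current over the last 10 ms was normalized to bracketing blocker-free controls and fitted to a Langmuir function for K1/2. Values are mean ± SEM of ~4–6 patches.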

CLC-0 E166A mutant = molecular target: T2, CLC-0 E166A mutant (Torpedo marmorata, UniProt P21564, C212S/E166A); type: cell-based; details: for IC50: read-out: Apparent affinity (K1/2)
T2 sequence (P21564 1-805 E166A/C212S): T1 sequence (P21564 1-805 E166G/C212S) with G166A
Summary of the method: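 HEK293 cells expressed C212S-background CLC-0 mutants and were recorded 1–3 d post-transfection as inside-out patches in symmetrical 130 mM NaCl, 10 mM HEPES, pH 7.4. CPA, fatty acids or alkyl sulfates flowed continuously on the cytoplasmic side. C10–C12 compounds were diluted into bath solution from 10 mM DMSO stocks. Test steps ran from +80 to −160 mV after a +80 mV prepulse. Steady-state current was normalized to the mean of pre- and post-blocker controls, and a Langmuir K1/2 was taken at each voltage from ~4–6 patches.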

| K1/2 (range in words) (CLC-0 E166A mutant; −140 mV (Fig. 10 C)) | SMILES | IC50 (CLC-0 E166G mutant; −40 mV) [µM] | IC50 (CLC-0 E166G mutant; −60 mV) [µM] | IC50 (CLC-0 E166G mutant; −80 mV) [µM] | IC50 (CLC-0 E166G mutant; −100 mV) [µM] | IC50 (CLC-0 E166G mutant; −120 mV) [µM] | IC50 (CLC-0 E166G mutant; −140 mV) [µM] | IC50 (CLC-0 E166G mutant; −160 mV) [µM] | IC50 (CLC-0 E166A mutant; −40 mV) [µM] | IC50 (CLC-0 E166A mutant; −60 mV) [µM] | IC50 (CLC-0 E166A mutant; −80 mV) [µM] | IC50 (CLC-0 E166A mutant; −100 mV) [µM] | IC50 (CLC-0 E166A mutant; −120 mV) [µM] | IC50 (CLC-0 E166A mutant; −140 mV) [µM] | IC50 (CLC-0 E166A mutant; −160 mV) [µM] | block of current (CLC-0 E166A mutant; 10 μM) [%] | inhibition of current (CLC-0 E166A mutant; 300 μM CPA, −160 mV) [%] | saturated value of 1/τ of current inhibition (CLC-0 E166A mutant; voltage step +80 to −160 mV) [s⁻¹] |
| --- | --- | --- | --- | --- | --- | --- | --- | --- | --- | --- | --- | --- | --- | --- | --- | --- | --- | --- |
| low μM range | CCCCCCCC(=O)O [octanoate] | 225 ± 13 | 127 ± 8 | 85 ± 6 | 75 ± 6 | 82 ± 8 | 115 ± 14 | 175 ± 19 | 64.3 ± 3.7 | 29.7 ± 1.4 | 15.7 ± 0.7 | 8.2 ± 0.2 | 4.7 ± 0.2 | 2.8 ± 0.2 | 1.9 ± 0.1 | – | – | – |
| – | O=C(O)COc1ccc(Cl)cc1 [CPA, p-chlorophenoxy acetate] | 300 ± 20 | 180 ± 10 | 140 ± 10 | 150 ± 10 | 180 ± 20 | 240 ± 30 | 320 ± 30 | 337 ± 19 | 162 ± 9 | 82 ± 4 | 46 ± 2 | 25 ± 2 | 15 ± 1 | 10 ± 1 | ~50 | ~95 | 1561 |
